# Fewer inactive variants are shown than the library holds.
# B1: tRNA (parent)
# chain: GUUCCGUUGGCGUAAUGGUAACGCGUCUCCCUCCUAAGGAGAAGACUGCGGGUUCGAGUCCCGUACGGAACG
# Variants of: B1
# Experiment: yeast fitness relative to wild type (ratio to wild type); higher = fitter; tRNA-Arg(CCU), competitive growth, 37 C, YPD
# Method in brief: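 Variants of the tRNA-Arg(CCU) gene, chemically synthesised with a 3% per-site mutation rate at 69 sites, were placed at the native genomic locus in Saccharomyces cerevisiae. The pooled strains were competed in YPD at 37°C for 24 hours in six parallel replicates. Gene amplicons from the start population and from each end population were read by 100-nucleotide paired-end sequencing. Darwinian fitness relative to wild type came from changes in genotype frequencies; genotypes needed ≥ 100 starting reads, and estimates < 0.5 were set to 0.5.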
row,Variant,yeast fitness
1,GUUCCGUUGGCGUAAUGGUAACGCGGCUCCCUCCUAAGGAGAAGACUGCGGGUUGGAGUCCCGUACGGAACG [U26G C55G],0.636
2,GUUCCGUUGGCGUAAUGGUAACGCGGCUCCCUCCCAAGGAGAAGACUGCGGGUUCGAGUCCCAUACGGAGCG [U26G U35C G63A A70G],≤ 0.5
3,GUUCCGUUGGCGUAAUGGUAACGCGGCUCCCUCCUAAGGAGAAGACUGCGGGAUUGAGUCACGUACGGAACG [U26G U53A C55U C61A],≤ 0.5
4,GUUCCGUUGGCGUAAUGGUAACGCGGCUCCCUCCUAAGGAGAAGAGUGCGGGUUCGAGUCCCGUACGGAACG [U26G C46G],0.807
5,GUUCCGUUGGCGUAAUGGUAACGCGGCUCCCUCCUAAGGAGAAGACUGCGGAUUCGAGUCCCGUACGUAACG [U26G G52A G68U],≤ 0.5
6,GUUCCGUUGGCGUAAUGGUAACGCGUAUCCCUCCUAAGGAGAAGACUGCGGGUUCGAGUCCCGUACGGAACG [C27A],0.997
7,GUUCCGUUGGCGUAAUGGUAACGCGGCACCCUCCUAAGGAGAAGCCUGCGGGUUCGAGUCCCGUACGGAACG [U26G U28A A45C],≤ 0.5
8,GUUCCGUUGGCGUAAUGGUAACGCGUAUCCCUCCUGAGGAGAAGACUGCGGGUUCGAGUCCCGUACGGAACG [C27A A36G],0.761
9,GUUCCGUUGGCGUAAUGGUAACGCGUAUCCCUCCUGAGGAGAAGACUGCGGGUUCGAGUCGCGUAUGGUACG [C27A A36G C61G C66U A69U],≤ 0.5
10,GUUCCGUUGGCGUAAUGGUAACGCGGCUCCCUCGUACGGAGAAGACUGCGGGUUCGAGUCCCGUAAGGAACG [U26G C34G A37C C66A],≤ 0.5
11,GUUCCGUUGGCGUAAUGGUAACGCGGCUCCCUCCUAAGGAGAAGACUGUGGGUUCGAGUCCCGUACGGAACG [U26G C49U],0.974
12,GUUCCGUUGGCGUAAUGGUAACGCGGCUCCCUCCUAAGCAGAAGGCUGCGGGUUCGCGUCGCGUACGGAACG [U26G G39C A45G A57C C61G],0.592
13,GUUCCGUUGGCGUAAUGGUAACGCGGCUCCCUCCUAAGGAGAAGACUGCCGGUUCGAGUCCCGUAUGGAACG [U26G G50C C66U],≤ 0.5
14,GUUCCGUUGGCGUAAUGGUAACGCGUAUCCCUCCUGAGGAGAAGACUGUGGGUUCGAGUCCCGUACGGAUCG [C27A A36G C49U A70U],≤ 0.5
15,GUUCCGUUGGCGUAAUGGUAACGCGUAUCCCUCCUACGGAGAAGACUGCGGGUUGGAGUCCCGUACGGAACG [C27A A37C C55G],≤ 0.5
16,GUUCCGUUGGCGUAAUGGUAACGCGUAUCCCUCCUGAGGAGAAGACUGCGGGUUCGAGUCUCGUACGGAACG [C27A A36G C61U],≤ 0.5
17,GUUCCGUUGGCGUAAUGGUAACGCGGCUCCCUCCUAAGGAGAAGACUGCGAGUUCGAGUCCCGUACGGAACG [U26G G51A],0.598
18,GUUCCGUUGGCGUAAUGGUAACGCGGCUCCCUCCUAAGGAGAAGACUGCGGGUUCGAGCCCCGUACGGAACG [U26G U59C],0.936
19,GUUCCGUUGGCGUAAUGGUAACGCGGCUCCCUCCUAAGGAGAAGACUGCGGGUUCGAGUCCGGUACGGAACG [U26G C62G],0.755

row,Variant,yeast fitness
1,GUUCCGUUGGCGUAAUGGUAACGCGGCUCCCUCCUAAGGAGAAGACUGCGGGUUCGAGUCCUGUACGGAACG [U26G C62U],0.842
2,GUUCCGUUGGCGUAAUGGUAACGCGGCUCCCUCCUAAGGAGAAGACUGCGCGUUCGACUCCCGUACGGAACG [U26G G51C G58C],0.54
3,GUUCCGUUGGCGUAAUGGUAACGCGGCUCCCUCCUAAGGAGAAGACUGCGGGAUCCAGUCCCAUACGGAACG [U26G U53A G56C G63A],≤ 0.5
4,GUUCCGUUGGCGUAAUGGUAACGCGGCUCCCUCCUAAGGAGAAGACCGCGAGUUCGAGUCCCGUACGGAACG [U26G U47C G51A],0.559
5,GUUCCGUUGGCGUAAUGGUAACGCGGCUCCCUCCUAAGGAGAAGACUGCGAGUUCGAGUCCCGUGCGGAACG [U26G G51A A65G],0.599
6,GUUCCGUUGGCGUAAUGGUAACGCGGCUCCCUCCUAAGGAGAAGACUGCGGGUUCGAGUCCCAUACGGAACG [U26G G63A],0.919
7,GUUCCGUUGGCGUAAUGGUAACGCGUAUCCCUCCUGAGGAGAAGACUGCGGGUUCGGGUCCCGUACGGAACG [C27A A36G A57G],≤ 0.5
8,GUUCCGUUGGCGUAAUGGUAACGCGGCUCCCUCCUAAGGAGAAGACUGCGGGUUCAAGUCCCGUACGGAACG [U26G G56A],0.919
9,GUUCCGUUGGCGUAAUGGUAACGCGGCUCCCUCCUAAGGAGAAGACUGCGGGUUGGAGACCCGGACGGAACG [U26G C55G U59A U64G],≤ 0.5
10,GUUCCGUUGGCGUAAUGGUAACGCGGCUCCCUCCUAAGGAGAAGACUGCGGGUUCGAGUCCCGUACGCAACG [U26G G68C],0.596
11,GUUCCGUUGGCGUAAUGGUAACGCGGCUCCCUCCUAAGGAGAAGACUGCGGGUUCGAGUCCCGUACGAAACG [U26G G68A],0.824
12,GUUCCGUUGGCGUAAUGGUAACGCGUAUCCCUCCUGGGGAGAAGACUGCGGGUUCGAGUCCCGUACGGAUCG [C27A A36G A37G A70U],≤ 0.5
13,GUUCCGUUGGCGUAAUGGUAACGCGGCUCCCUCCUAAGGAGAAGACAGCGGGUUCGAGUCCCGUACGGAACG [U26G U47A],0.811
14,GUUCCGUUGGCGUAAUGGUAACGCGGCUCCCUCCUAAGGAGAAGACUGCGGGUUCGAGUCUCGUACAGAACG [U26G C61U G67A],≤ 0.5
15,GUUCCGUUGGCGUAAUGGUAACGCGGCUCCCUCCUAAGGAGAAGAAUGCGGGUUCGAGUCCCGUGCGGAACG [U26G C46A A65G],0.682
16,GUUCCGUUGGCGUAAUGGUAACGCGGCUCCCUCCUAAGGAGAAGACUACGGGUUCGAGUCUCGUACGGAACG [U26G G48A C61U],0.94
17,GUUCCGUUGGCGUAAUGGUAACGCGGCUCCCUCCUAAGGAGAAGACUGCGGGUUCGAGUCCCGCACGGAACG [U26G U64C],0.878
18,GUUCCGUUGGCGUAAUGGUAACGCGUAUCCCUCCUGAGGAGAAGACUGCGGGUUCGAGUCCCGUACGAAACG [C27A A36G G68A],≤ 0.5
19,GUUCCGUUGGCGUAAUGGUAACGCGUAUCCCUCCUGAGGAGAGGACUGCGGGUUUGAGUUCCGUACGGAACG [C27A A36G A43G C55U C60U],≤ 0.5
